Experimental data: article PMC10055171 (bioRxiv, 2023)
Several values for one entry are separate records, joined by “and”; a condition that tells them apart may be missing. Identical values can stand only once. Where a SMILES comes first, the peptide text is derived from it. The star is where a group is joined. Cbz = O=C(OCc1ccccc1)*

What was measured:
luciferase = test: Luciferase counter-screen: Kinase-Glo without recombinant VCP; format: biochemical; conditions: 62.5 μM ATP, increasing compound, no VCP
VCP (E578Q) = VCP (E578Q) (Mus musculus, UniProt Q01853, E578Q); test: ATPase activity of VCP with D2 Walker B mutation; format: biochemical; conditions: 25 μM activator vs DMSO
Sequence of VCP (E578Q) (Q01853 whole entry E578Q, the tested form may be a part): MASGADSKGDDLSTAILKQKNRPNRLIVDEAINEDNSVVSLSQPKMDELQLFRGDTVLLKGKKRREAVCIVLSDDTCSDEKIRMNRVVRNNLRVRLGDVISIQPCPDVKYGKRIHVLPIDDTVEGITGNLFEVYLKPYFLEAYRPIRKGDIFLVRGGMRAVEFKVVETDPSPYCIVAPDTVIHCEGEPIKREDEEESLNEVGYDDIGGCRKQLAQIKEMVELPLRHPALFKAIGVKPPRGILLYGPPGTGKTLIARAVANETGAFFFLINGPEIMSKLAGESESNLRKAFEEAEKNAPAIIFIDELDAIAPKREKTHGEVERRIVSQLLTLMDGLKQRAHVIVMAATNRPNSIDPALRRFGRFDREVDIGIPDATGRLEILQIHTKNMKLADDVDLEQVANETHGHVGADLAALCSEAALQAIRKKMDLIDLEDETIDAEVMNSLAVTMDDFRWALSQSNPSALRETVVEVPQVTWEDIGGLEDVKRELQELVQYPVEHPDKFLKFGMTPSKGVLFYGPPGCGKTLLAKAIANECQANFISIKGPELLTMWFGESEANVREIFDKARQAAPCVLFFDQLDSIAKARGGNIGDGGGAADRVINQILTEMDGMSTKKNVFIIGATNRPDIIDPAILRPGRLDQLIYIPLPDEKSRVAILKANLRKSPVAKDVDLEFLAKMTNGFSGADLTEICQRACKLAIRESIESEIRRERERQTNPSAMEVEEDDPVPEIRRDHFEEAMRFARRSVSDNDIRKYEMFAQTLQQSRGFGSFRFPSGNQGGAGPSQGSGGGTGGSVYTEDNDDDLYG

ND1L (aa1–481) VCP = ND1L (aa1–481) VCP (Homo sapiens, UniProt P55072); test: ATPase activity of truncated ND1L VCP; format: biochemical; conditions: 25 μM compound vs DMSO
Sequence of ND1L (aa1–481) VCP (P55072 1-481): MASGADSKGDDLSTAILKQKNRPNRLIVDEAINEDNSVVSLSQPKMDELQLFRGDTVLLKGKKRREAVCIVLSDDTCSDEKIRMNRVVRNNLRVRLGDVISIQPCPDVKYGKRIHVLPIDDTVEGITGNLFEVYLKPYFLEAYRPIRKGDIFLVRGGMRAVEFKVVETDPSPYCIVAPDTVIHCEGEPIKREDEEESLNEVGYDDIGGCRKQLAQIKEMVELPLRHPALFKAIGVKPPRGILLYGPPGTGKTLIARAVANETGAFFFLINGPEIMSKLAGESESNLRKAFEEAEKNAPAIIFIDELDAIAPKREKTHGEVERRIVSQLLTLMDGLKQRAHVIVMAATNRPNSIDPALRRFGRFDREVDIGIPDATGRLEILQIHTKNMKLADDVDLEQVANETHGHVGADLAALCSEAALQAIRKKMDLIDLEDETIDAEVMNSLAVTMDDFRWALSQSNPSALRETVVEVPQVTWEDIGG

recombinant WT VCP [1] = target: T1, recombinant WT VCP (Mus musculus, UniProt Q01853); format: biochemical; conditions: for maximal increase of VCP activity / Maximum % Activity (95% CI): WT VCP; for maximal increase of VCP activity: increase over baseline; for Maximum % Activity (95% CI): 50 nM VCP, 62.5 μM ATP, Kinase-Glo; for recombinant WT VCP ATPase activity (in words): luciferase-based Kinase-Glo assay
T1 sequence (Q01853 whole entry): as the sequence (Q01853 whole entry E578Q, the tested form may be a part) above, with Q578E counted along it
Method in brief: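 Titration of activator concentrations against 50 nM His-tagged recombinant VCP, no cofactors, with 62.5 µM ATP. Buffer: 25 mM HEPES pH 7.5, 100 mM NaCl, 10 mM MgCl2, 2% DMSO. Incubated 1 h at 25°C, then 20 min with Kinase-Glo reagent at room temperature, read by luminescence. Fitted to a 3-parameter dose curve with profile-likelihood 95% CI; n=3 with 3 technical replicates.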

recombinant WT VCP [2] = target: T1, recombinant WT VCP; test: MESG-PNP; format: biochemical; conditions: for increase in kcat: 25 μM activator compared with DMSO; for kcat (nmol Pi / nmol VCP / s) (95% CI): WT VCP with 25 μM compound
Method in brief: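 EnzCheck (MESG-PNP) phosphate-release assay: 50 nM recombinant VCP in ATPase buffer with 2% DMSO, 25 µM compound or DMSO, and various ATP concentrations. Absorbance at 360 nm followed for >15 min at 25°C. Phosphate was quantified from an on-plate standard curve. Initial velocities came from linear fits and were fitted to Michaelis-Menten with asymmetric profile-likelihood 95% CI.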

LD2 (aa442–806) VCP = LD2 (aa442–806) VCP (Homo sapiens, UniProt P55072); test: ATPase activity of truncated LD2 VCP; format: biochemical; conditions: 25 μM compound vs DMSO
Sequence of LD2 (aa442–806) VCP (P55072 442-806): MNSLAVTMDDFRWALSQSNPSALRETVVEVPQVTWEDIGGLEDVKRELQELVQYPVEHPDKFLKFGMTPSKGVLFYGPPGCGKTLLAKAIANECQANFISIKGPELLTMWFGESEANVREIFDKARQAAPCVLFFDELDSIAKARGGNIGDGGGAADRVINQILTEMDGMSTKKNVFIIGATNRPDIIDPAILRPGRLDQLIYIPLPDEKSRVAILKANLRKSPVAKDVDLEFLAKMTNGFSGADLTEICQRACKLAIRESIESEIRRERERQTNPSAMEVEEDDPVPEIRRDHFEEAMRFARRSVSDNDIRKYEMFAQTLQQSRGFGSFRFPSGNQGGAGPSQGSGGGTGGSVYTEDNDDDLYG

[3] = target: N-ethylmaleimide-sensitive factor (NSF) (Homo sapiens, UniProt P46459); test: ATPase activity of recombinant NSF; format: biochemical; conditions: 25 μM activator, 50 nM NSF, 62.5 μM ATP
Sequence of N-ethylmaleimide-sensitive factor (NSF) (P46459 whole entry): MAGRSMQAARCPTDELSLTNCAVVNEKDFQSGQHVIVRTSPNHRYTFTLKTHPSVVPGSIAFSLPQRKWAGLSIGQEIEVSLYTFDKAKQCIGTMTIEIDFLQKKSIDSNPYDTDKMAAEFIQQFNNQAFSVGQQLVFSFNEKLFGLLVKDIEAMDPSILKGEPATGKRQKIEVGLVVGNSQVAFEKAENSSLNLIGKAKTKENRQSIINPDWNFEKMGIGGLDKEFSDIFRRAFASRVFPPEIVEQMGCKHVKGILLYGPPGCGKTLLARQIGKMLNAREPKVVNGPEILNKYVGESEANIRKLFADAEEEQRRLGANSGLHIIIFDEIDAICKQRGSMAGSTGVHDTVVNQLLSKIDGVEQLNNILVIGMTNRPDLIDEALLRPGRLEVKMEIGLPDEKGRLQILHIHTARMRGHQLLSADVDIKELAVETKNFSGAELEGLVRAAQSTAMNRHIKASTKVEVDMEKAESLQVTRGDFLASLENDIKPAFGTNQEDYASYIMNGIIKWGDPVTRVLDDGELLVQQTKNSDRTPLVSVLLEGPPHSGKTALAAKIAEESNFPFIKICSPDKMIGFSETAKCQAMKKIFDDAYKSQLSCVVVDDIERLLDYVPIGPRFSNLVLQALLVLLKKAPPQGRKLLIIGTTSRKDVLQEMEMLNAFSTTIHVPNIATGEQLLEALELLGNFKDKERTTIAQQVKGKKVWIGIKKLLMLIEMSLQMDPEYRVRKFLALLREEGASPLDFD

WT VCP + Ufd1/Nploc4 = WT VCP + Ufd1/Nploc4 (Mus musculus, UniProt Q01853); test: Kinase-Glo ATPase assay of recombinant VCP with UFD1/NPLOC4 cofactors; format: biochemical; conditions: for Maximum % Activity (95% CI) / EC50: WT VCP + Ufd1/Nploc4, 50 nM each, 62.5 μM ATP; for EC50: read-out: EC50 (μM) (95% CI)
Sequence of WT VCP + Ufd1/Nploc4 (Q01853 whole entry): as the sequence (Q01853 whole entry E578Q, the tested form may be a part) above, with Q578E counted along it
Sequence of WT VCP + Ufd1/Nploc4 (Q92890 whole entry partner): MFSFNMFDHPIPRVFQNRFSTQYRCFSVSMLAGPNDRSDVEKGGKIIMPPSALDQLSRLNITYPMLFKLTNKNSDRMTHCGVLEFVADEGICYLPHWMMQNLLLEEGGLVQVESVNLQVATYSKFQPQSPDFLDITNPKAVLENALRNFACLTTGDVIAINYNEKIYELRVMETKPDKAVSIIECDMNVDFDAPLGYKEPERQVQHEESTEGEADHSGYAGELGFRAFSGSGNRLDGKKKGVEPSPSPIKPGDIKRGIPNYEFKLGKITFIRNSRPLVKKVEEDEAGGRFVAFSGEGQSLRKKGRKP
Sequence of WT VCP + Ufd1/Nploc4 (Q8TAT6 whole entry partner): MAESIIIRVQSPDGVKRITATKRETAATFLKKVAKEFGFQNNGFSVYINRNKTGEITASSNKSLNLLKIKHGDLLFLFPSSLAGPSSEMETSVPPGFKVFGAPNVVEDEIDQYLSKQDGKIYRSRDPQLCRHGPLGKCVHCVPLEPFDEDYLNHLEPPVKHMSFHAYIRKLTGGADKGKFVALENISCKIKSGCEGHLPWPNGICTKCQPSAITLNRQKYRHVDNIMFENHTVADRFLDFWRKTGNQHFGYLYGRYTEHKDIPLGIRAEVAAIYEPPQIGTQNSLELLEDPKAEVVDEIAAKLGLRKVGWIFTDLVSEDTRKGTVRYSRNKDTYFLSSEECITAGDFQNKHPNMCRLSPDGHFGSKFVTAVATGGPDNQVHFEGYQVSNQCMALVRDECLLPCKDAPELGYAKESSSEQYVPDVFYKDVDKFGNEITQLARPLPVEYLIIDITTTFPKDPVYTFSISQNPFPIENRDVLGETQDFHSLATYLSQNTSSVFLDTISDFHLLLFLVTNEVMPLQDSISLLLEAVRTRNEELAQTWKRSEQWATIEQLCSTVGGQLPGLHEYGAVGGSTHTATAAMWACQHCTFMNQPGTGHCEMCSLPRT
Method in brief: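 50 nM His-tagged recombinant VCP was mixed with 50 nM co-purified UFD1/NPLOC4 complex (1:1 molar) in 25 mM HEPES pH 7.5, 100 mM NaCl, 10 mM MgCl2, 2% DMSO. Added 62.5 µM ATP and a range of activator concentrations, then incubated 1 h at 25°C. ATP remaining was read by Kinase-Glo luminescence after 20 min at room temperature. 3-parameter dose-curve fit with profile-likelihood 95% CI; n=3, 3 technical replicates.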

[4] = test system: HeLa cells expressing myc-TDP-43; test: Immunofluorescence and immunoblot of myc-TDP-43 under proteasome inhibition; format: cell-based
Method in brief: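 For imaging, cells were fixed in 4% paraformaldehyde, permeabilised with 0.1% Triton X-100, stained with anti-myc and DAPI, and imaged by confocal microscopy. For blots, RIPA-soluble and urea-soluble fractions were separated at 100,000 x g, and 25-40 µg protein was immunoblotted with GAPDH as loading control.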

[5] = test system: HeLa cells expressing myc-TDP-4FL; test: Sequential extraction and immunoblot of soluble and insoluble TDP-4FL; format: cell-based
[6] = test system: HeLa cells expressing TDP-4FL; test: Confocal immunofluorescence of intranuclear TDP-4FL inclusion morphology; format: cell-based
[7] = test system: HeLa cells expressing myc-TDP-4FL; test: Anti-myc immunoprecipitation of insoluble TDP-4FL, ubiquitin immunoblot; format: cell-based; conditions: MG132 treatment, immunoprecipitation of insoluble fraction
Method in brief: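 Sequential extraction: RIPA, then 100,000 x g for 30 min at 4°C, then urea/thiourea/CHAPS buffer. The urea-soluble fraction was diluted in TBST containing 100 mM NEM and 5 mM EDTA and incubated overnight at 4°C with anti-c-Myc magnetic beads. Elution was in Laemmli buffer with 0.5 mM DTT, 10 min at 99°C, followed by immunoblotting with IR-dye detection.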

[8] = test system: WT HeLa cells expressing GFP-TDP-4FL; test: Flow cytometry of GFP-TDP-4FL clearance, wild-type HeLa; format: cell-based
[9] = test system: CRISPR-Cas9 knock-in HeLa cells harboring R155H VCP expressing GFP-TDP-4FL; test: Flow cytometry of GFP-TDP-4FL clearance, R155H knock-in HeLa; format: cell-based
[10] = test system: CRISPR-Cas9 knock-in HeLa cells harboring A232E VCP expressing GFP-TDP-4FL; test: Flow cytometry of GFP-TDP-4FL clearance, A232E knock-in HeLa; format: cell-based
drosophila model of MSP = conditions: cited from earlier work
[11] = test system: R155H/R155H mouse model of MSP; conditions: cited from earlier work
[12] = 5μM UP109 + CHX 4 hours after MG132, vs CHX only
[13] = CB5083 + CHX 6 hours after 3 hours MG132

Compound: Clc1ccc2[nH]c3c(N4CCC5(CC4)OCCO5)ncnc3c2c1 [UP158]
- luciferase activity inhibition (luciferase): did not inhibit luciferase activity
- ATPase activity of VCP E578Q (inactive D2, active D1) (VCP (E578Q)): significantly decreased ATPase activity
- ATPase activity of ND1L construct (ND1L (aa1–481) VCP): did not inhibit the ATPase activity
- maximal increase of VCP activity (recombinant WT VCP [1]): 50%
- Maximum % Activity (95% CI) (recombinant WT VCP [1]): 150.3 (146.6, 154.3) %
- recombinant WT VCP ATPase activity (in words) (recombinant WT VCP [1]): significantly increased recombinant WT VCP ATPase activity
- increase in kcat (recombinant WT VCP [2]): more than 50%
- kcat (nmol Pi / nmol VCP / s) (95% CI) (recombinant WT VCP [2]): 0.356 nmol Pi / nmol VCP / s and 0.356 (0.320, 0.396) nmol Pi / nmol VCP / s
- ATPase activity of LD2 construct (LD2 (aa442–806) VCP): significantly increased ATPase activity
- NSF ATPase activity compared to DMSO [3]: No compound significantly increased ATPase activity
- Maximum % Activity (95% CI) (WT VCP + Ufd1/Nploc4): 152.1 (143.2, 164.4) %
- EC50 (WT VCP + Ufd1/Nploc4): 14.3 µM

Compound: O=C(OCCN(C1=NS(=O)(=O)c2ccccc21)c1ccc(Cl)cc1)c1ccco1 [UP163]
- luciferase activity inhibition (luciferase): did not inhibit luciferase activity
- ATPase activity of VCP E578Q (inactive D2, active D1) (VCP (E578Q)): significantly decreased ATPase activity
- ATPase activity of ND1L construct (ND1L (aa1–481) VCP): did not inhibit the ATPase activity
- maximal increase of VCP activity (recombinant WT VCP [1]): 104%
- Maximum % Activity (95% CI) (recombinant WT VCP [1]): 204.0 (189.2, 223.3) %
- recombinant WT VCP ATPase activity (in words) (recombinant WT VCP [1]): significantly increased recombinant WT VCP ATPase activity
- increase in kcat (recombinant WT VCP [2]): more than 50%
- kcat (nmol Pi / nmol VCP / s) (95% CI) (recombinant WT VCP [2]): 0.366 nmol Pi / nmol VCP / s and 0.366 (0.335, 0.401) nmol Pi / nmol VCP / s
- ATPase activity of LD2 construct (LD2 (aa442–806) VCP): significantly increased ATPase activity
- NSF ATPase activity compared to DMSO [3]: No compound significantly increased ATPase activity
- Maximum % Activity (95% CI) (WT VCP + Ufd1/Nploc4): 151.8 (144.7, 160.7) %
- EC50 (WT VCP + Ufd1/Nploc4): 8.9 µM
- change in EC50 with UN compared to without UN (WT VCP + Ufd1/Nploc4; recombinant UN 1:1 molar ratio with VCP): no change in EC50

Compound: O=C(CSc1nc2ccccc2c(=O)n1NC(=O)c1ccccc1)c1ccc(Cl)cc1 [UP12]
- luciferase activity inhibition (luciferase): did not inhibit luciferase activity
- ATPase activity of VCP E578Q (inactive D2, active D1) (VCP (E578Q)): seemed to increase ATPase activity, though not significantly
- ATPase activity of ND1L construct (ND1L (aa1–481) VCP): only compound to increase ATPase activity
- maximal increase of VCP activity (recombinant WT VCP [1]): 39%
- Maximum % Activity (95% CI) (recombinant WT VCP [1]): 139.0 (131.9, 149.0) %
- recombinant WT VCP ATPase activity (in words) (recombinant WT VCP [1]): significantly increased recombinant WT VCP ATPase activity
- increase in kcat (recombinant WT VCP [2]): about 25%
- kcat (nmol Pi / nmol VCP / s) (95% CI) (recombinant WT VCP [2]): 0.309 nmol Pi / nmol VCP / s and 0.309 (0.269, 0.356) nmol Pi / nmol VCP / s
- ATPase activity of LD2 construct (LD2 (aa442–806) VCP): significantly increased ATPase activity
- NSF ATPase activity compared to DMSO [3]: No compound significantly increased ATPase activity
- Maximum % Activity (95% CI) (WT VCP + Ufd1/Nploc4): 124.6 (119.8, 130.2) %
- EC50 (WT VCP + Ufd1/Nploc4): 0.648 µM

Compound: CC(C)C[C@@H](C=O)NC(=O)[C@H](CC(C)C)NC(=O)[C@H](CC(C)C)NC(=O)OCc1ccccc1 [MG132] (Cbz-Leu-Leu-Leu-aldehyde)
- TDP-43 nuclear morphology ([4]; 4μM MG132): formation of coarse nuclear punctae
- insoluble TDP-43 protein ([4]; 4μM MG132 for 0, 3, or 6 hours): increase in insoluble TDP-43 protein
- soluble TDP-43 protein ([4]; 4μM MG132 for 0, 3, or 6 hours): reduction in soluble TDP-43 protein
- insoluble TDP-4FL ([5]; 4μM MG132 for 0, 3, or 6 hours): increase in insoluble TDP-4FL
- soluble TDP-4FL ([5]; 4μM MG132 for 0, 3, or 6 hours): decrease in soluble TDP-4FL
- TDP-4FL inclusion morphology ([6]; 4μM MG132, 3 or 6 hours): coalesced into larger, irregularly shaped aggregates
- ubiquitination of insoluble myc-TDP-4FL [7]: ubiquitination of TDP-4FL protein

Compound: COCCNC(=O)NC(=O)COC(=O)c1cc([N+](=O)[O-])ccc1Sc1nc(C)cs1 [UP109]
- luciferase activity inhibition (luciferase): did not inhibit luciferase activity
- ATPase activity of VCP E578Q (inactive D2, active D1) (VCP (E578Q)): decreased ATPase activity, though less than UP158 and UP163 and not significantly
- ATPase activity of ND1L construct (ND1L (aa1–481) VCP): did not inhibit the ATPase activity
- maximal increase of VCP activity (recombinant WT VCP [1]): 97%
- Maximum % Activity (95% CI) (recombinant WT VCP [1]): 197.4 (189.8, 206.1) %
- recombinant WT VCP ATPase activity (in words) (recombinant WT VCP [1]): significantly increased recombinant WT VCP ATPase activity
- integrated fluorescence intensity (GFP-TDP-4FL) ([8]; 5μM UP109 + CHX 4 hours after 17 hours MG132, vs CHX only): significantly decreased
- integrated fluorescence intensity (GFP-TDP-4FL) ([8]; 20μM UP109 + CHX 4 hours after 17 hours MG132): further reduced
- increase in kcat (recombinant WT VCP [2]): 100%
- kcat (nmol Pi / nmol VCP / s) (95% CI) (recombinant WT VCP [2]): 0.489 nmol Pi / nmol VCP / s and 0.489 (0.459, 0.520) nmol Pi / nmol VCP / s
- insoluble TDP-4FL levels [5, 12]: significant decrease in insoluble TDP-4FL levels
- soluble TDP-4FL levels [5, 12]: increase in soluble TDP-4FL levels
- TDP-4FL aggregate morphology ([6]; 5μM UP109 + CHX 4 hours after MG132): appeared to be smaller and in some cases revert to small anisosomes
- ATPase activity of LD2 construct (LD2 (aa442–806) VCP): significantly increased ATPase activity
- integrated fluorescence intensity (GFP-TDP-4FL) ([9]; 5μM UP109 + CHX vs CHX only): significantly decreased integrated fluorescence intensity
- NSF ATPase activity compared to DMSO [3]: No compound significantly increased ATPase activity
- integrated fluorescence intensity (GFP-TDP-4FL) ([10]; 5μM UP109 + CHX vs CHX only): significantly decreased integrated fluorescence intensity
- Maximum % Activity (95% CI) (WT VCP + Ufd1/Nploc4): 175.3 (164.6, 188.0) %
- EC50 (WT VCP + Ufd1/Nploc4): 13.4 µM

Compound: Cc1cc2c(C(N)=O)cccc2n1-c1nc2c(c(NCc3ccccc3)n1)COCC2 [CB5083]
- altered mitochondrial morphology caused by VCP variants (drosophila model of MSP): reversed
- integrated fluorescence intensity (GFP-TDP-4FL) ([8]; WT cells, CB5083 + CHX 6 hours after 3 hours MG132): significantly higher than CHX only treatment
- insoluble TDP-4FL protein [5, 13]: residual amounts of insoluble TDP-4FL protein
- soluble TDP-4FL protein [5, 13]: significant decrease in soluble TDP-4FL protein
- TDP-4FL aggregate morphology [6, 13]: residual irregularly shaped intranuclear TDP-4FL aggregates
- markers of muscle pathology [11]: improved markers of muscle pathology
- integrated fluorescence intensity (GFP-TDP-4FL) [9, 13]: greater integrated fluorescence intensity compared to CHX only treatment
- integrated fluorescence intensity (GFP-TDP-4FL) [10, 13]: greater integrated fluorescence intensity compared to CHX only treatment
